Converted amounts (≈) assume the structure as drawn. The source made the active and inactive calls. No cut-off for these calls is given here.
What was measured:
A549 = experiment: Antiproliferative activity against human A549 cells expressing wild type p53 after 72 hrs by CellTitre-Glo assay; type: functional, cell-based
In short: (§1)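 Cell lines exposed to compound for 72 h; viability read by CellTiter-Glo and IC50 derived. p53 coding-region mutation status of each line established by direct sequencing.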

LOX IMVI = experiment: Antiproliferative activity against human LOXIMVI cells expressing wild type p53 after 72 hrs by CellTitre-Glo assay; type: functional, cell-based; in short: as §1
[1] = target: T1, Tumour suppressor p53/oncoprotein Mdm2 (Homo sapiens, UniProt Q00987); experiment: Inhibition of human recombinant His-tagged MDM2 (1 to 118 residues) interaction with FAM-tagged p53-based peptide (unknown origin) incubated for 15 mins by fluorescence polarization assay; type: protein assay
T1 sequence (P04637 whole entry, the tested form may be a part): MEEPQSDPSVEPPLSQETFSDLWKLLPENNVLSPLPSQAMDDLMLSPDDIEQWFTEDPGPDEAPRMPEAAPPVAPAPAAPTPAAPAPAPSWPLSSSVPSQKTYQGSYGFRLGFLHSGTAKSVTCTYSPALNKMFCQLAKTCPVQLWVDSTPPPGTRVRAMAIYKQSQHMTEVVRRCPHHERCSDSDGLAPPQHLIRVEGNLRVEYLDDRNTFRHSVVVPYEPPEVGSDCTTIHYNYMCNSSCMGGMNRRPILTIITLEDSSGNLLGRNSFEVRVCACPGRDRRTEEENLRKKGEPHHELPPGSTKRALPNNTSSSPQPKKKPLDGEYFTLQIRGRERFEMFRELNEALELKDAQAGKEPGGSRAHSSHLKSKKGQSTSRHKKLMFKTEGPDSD
T1 sequence (Q00987 whole entry, the tested form may be a part): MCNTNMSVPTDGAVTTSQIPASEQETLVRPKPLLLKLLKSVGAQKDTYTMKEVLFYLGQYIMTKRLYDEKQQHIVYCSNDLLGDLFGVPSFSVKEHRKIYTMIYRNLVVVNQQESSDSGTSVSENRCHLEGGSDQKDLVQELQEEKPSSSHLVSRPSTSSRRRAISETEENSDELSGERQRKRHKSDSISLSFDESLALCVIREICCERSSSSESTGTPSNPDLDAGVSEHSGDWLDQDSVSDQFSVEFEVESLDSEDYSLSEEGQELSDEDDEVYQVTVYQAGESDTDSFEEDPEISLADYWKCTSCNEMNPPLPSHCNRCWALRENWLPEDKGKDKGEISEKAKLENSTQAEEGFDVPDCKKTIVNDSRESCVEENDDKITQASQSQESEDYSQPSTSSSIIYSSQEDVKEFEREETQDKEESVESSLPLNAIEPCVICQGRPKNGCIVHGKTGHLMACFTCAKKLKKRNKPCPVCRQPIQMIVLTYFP

[2] = Antiproliferative activity against human HCT116 cells expressing wild type p53 after 72 hrs by CellTitre-Glo assay; type: functional, cell-based; conditions: HCT-116, 72 h
In short: (§2)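 Cancer cell lines of known p53 coding-region status (checked by direct sequencing) were exposed to the compound for 72 h. Viability was read with CellTiter-Glo, and the IC50 was taken from these readings.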

[3] = Antiproliferative activity against p53 null human H1299 cells after 72 hrs by CellTitre-Glo assay; type: functional, cell-based; conditions: NCI-H1299, 72 h; in short: as §2
[4] = target: T1, Tumour suppressor p53/oncoprotein Mdm2; experiment: Inhibition of MDM2/p53 interaction in human HCT116 cells assessed as activation of p53 transcription by luciferase reporter gene assay; type: cell-based, HCT-116
In short: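 p53 transcriptional activation measured in HCT116 cells with a p53 response element–driven luciferase reporter (P53RE-Luc).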

[5] = Permeability from apical to basolateral side in human Caco2 cells; type: ADME, cell-based; conditions: Caco-2, read-out: permeability
SJSA-1 = experiment: Selectivity ratio of IC50 for human SK-UT-1 cells harboring mutant p53 to IC50 for human SJSA1 cells expressing wild type p53; type: functional
In short: (§3)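 Ratio of two IC50s, each from a 72 h CellTiter-Glo viability assay. p53 coding-region status was confirmed by direct sequencing. The ratio is p53-mutant (SK-UT-1) or p53-null (H1299) IC50 divided by wild-type p53 (SJSA-1 or HCT116) IC50.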

[6] = Solubility of compound in pH 7.4 phosphate buffer; type: physicochemical
[7] = Intrinsic clearance in human liver microsomes; type: ADME; conditions: read-out: CLH
Mus musculus [8] = experiment: Dose normalized AUC (0 to 24 hrs) in mouse at 1 mg/kg, po administered as single dose; type: ADME, organism-based; conditions: in vivo
In short: (§4)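 Single oral dose of 1 mg/kg. Vehicle was 20% HPBCD for mouse and 0.4% HPMC for dog and monkey. Plasma AUC over 0–24 h, dose-normalized, reported in μM·h.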

Canis familiaris = experiment: Dose normalized AUC (0 to 24 hrs) in dog at 1 mg/kg, po administered as single dose; type: ADME, organism-based, Canis lupus familiaris; conditions: in vivo; in short: as §4
Rhesus monkey = experiment: Dose normalized AUC (0 to 24 hrs) in monkey at 1 mg/kg, po administered as single dose; type: ADME, organism-based, Macaca mulatta; conditions: in vivo; in short: as §4
HCT-116 [9] = experiment: Selectivity ratio of IC50 for human SK-UT-1 cells harboring mutant p53 to IC50 for human HCT116 cells expressing wild type p53; type: functional; in short: as §3
HCT-116 [10] = experiment: Selectivity ratio of IC50 for p53 null human H1299 cells to IC50 for human HCT116 cells expressing wild type p53; type: functional; in short: as §3
[11] = Clearance in monkey at 1 mg/kg, iv; type: ADME, organism-based, Macaca mulatta; conditions: rhesus monkey, in vivo
[12] = Clearance in dog at 1 mg/kg, iv; type: ADME, organism-based, Canis lupus familiaris; conditions: in vivo
Cytochrome P450 3A4 [13] = target: T2, Cytochrome P450 3A4 (Homo sapiens, UniProt P08684); experiment: Inhibition of CYP3A4 (unknown origin); type: ADME
T2 sequence (P08684 whole entry): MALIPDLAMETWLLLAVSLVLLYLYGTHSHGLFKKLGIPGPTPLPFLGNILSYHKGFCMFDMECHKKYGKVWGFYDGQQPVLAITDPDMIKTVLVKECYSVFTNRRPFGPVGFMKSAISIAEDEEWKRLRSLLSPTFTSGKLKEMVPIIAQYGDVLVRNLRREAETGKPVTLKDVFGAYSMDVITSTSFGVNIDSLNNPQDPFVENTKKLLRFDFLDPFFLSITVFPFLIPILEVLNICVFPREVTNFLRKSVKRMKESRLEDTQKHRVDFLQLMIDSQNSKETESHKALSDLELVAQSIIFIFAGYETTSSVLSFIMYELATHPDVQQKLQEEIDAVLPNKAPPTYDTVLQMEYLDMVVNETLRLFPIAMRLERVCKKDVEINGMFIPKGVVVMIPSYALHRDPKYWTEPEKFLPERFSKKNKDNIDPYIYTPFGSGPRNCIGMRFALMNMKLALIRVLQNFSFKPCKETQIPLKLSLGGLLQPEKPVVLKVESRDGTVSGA

Cytochrome P450 2C8 = Cytochrome P450 2C8 (Homo sapiens, UniProt P10632); experiment: Inhibition of CYP2C8 (unknown origin); type: ADME
Cytochrome P450 2C8, sequence (P10632 whole entry): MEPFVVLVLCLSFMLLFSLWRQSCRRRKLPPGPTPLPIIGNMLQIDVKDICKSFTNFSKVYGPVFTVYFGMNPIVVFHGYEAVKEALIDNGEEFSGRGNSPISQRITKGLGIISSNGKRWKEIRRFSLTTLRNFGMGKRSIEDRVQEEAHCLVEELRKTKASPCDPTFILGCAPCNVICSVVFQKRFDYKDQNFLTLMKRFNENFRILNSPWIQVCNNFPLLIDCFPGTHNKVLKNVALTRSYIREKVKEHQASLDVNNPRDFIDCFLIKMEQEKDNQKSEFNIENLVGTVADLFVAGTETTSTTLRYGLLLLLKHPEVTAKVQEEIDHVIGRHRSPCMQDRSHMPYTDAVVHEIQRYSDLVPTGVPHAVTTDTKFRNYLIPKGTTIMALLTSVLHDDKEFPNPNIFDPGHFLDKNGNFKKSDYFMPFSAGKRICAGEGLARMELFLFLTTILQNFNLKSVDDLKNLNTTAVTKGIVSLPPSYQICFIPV

Cytochrome P450 2C9 = Cytochrome P450 2C9 (Homo sapiens, UniProt P11712); experiment: Inhibition of CYP2C9 (unknown origin); type: ADME
Cytochrome P450 2C9, sequence (P11712 whole entry): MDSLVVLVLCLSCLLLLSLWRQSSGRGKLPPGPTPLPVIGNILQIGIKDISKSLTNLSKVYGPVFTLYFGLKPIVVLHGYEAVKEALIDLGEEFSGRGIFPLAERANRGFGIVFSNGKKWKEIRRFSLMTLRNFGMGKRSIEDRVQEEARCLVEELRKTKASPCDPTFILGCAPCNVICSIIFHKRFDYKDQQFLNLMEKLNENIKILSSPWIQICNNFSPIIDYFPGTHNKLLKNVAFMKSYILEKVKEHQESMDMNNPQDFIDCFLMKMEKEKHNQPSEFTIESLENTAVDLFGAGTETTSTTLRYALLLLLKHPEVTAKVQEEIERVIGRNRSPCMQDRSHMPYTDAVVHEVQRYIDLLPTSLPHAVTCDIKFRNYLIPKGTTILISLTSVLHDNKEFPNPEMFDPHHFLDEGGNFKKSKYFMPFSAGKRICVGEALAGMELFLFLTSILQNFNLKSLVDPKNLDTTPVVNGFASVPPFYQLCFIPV

[14] = Fraction unbound in human plasma; type: ADME, cell-free
[15] = Fraction unbound in dog plasma; type: ADME, cell-free, Canis lupus familiaris
[16] = Fraction unbound in mouse plasma; type: ADME, cell-free
hERG (KCNH2) = hERG (KCNH2) (Homo sapiens, UniProt Q12809); experiment: Inhibition of human ERG at 6 uM relative to control
hERG (KCNH2), sequence (Q12809 whole entry): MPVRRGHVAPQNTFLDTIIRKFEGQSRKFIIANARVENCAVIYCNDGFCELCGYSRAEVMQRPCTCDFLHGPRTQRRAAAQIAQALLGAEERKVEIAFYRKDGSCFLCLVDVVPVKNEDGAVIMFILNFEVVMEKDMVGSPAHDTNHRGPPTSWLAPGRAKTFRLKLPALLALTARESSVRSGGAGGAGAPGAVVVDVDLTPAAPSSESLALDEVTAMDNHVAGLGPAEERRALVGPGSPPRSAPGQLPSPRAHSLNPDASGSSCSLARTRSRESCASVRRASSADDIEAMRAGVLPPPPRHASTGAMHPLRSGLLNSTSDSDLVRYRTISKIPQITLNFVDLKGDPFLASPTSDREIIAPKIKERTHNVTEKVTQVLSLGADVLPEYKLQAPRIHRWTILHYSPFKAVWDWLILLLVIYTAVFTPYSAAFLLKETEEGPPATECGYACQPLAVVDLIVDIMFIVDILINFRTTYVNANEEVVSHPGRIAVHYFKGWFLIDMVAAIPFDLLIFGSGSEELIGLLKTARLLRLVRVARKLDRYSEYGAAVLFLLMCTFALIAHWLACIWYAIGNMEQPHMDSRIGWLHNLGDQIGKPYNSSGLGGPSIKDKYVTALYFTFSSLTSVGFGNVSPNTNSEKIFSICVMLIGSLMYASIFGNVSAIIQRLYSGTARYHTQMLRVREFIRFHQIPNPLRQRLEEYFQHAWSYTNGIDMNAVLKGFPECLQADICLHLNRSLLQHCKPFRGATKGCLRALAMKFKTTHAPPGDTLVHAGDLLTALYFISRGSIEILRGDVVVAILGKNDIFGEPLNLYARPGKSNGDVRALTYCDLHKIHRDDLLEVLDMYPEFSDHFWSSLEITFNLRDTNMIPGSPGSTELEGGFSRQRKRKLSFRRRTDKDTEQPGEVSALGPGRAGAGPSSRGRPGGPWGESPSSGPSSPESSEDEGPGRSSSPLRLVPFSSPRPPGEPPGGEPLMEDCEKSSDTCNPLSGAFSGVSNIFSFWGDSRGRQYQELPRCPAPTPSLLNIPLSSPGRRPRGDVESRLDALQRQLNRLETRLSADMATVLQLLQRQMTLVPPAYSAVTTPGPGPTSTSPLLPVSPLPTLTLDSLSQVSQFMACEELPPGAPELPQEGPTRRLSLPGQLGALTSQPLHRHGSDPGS
In short: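 hERG inhibition measured by voltage clamp at 6 μM compound.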

Cytochrome P450 3A4 [17] = target: T2, Cytochrome P450 3A4; experiment: Time dependent inhibition of CYP3A4 (unknown origin); type: ADME
[18] = Antitumor activity against human SJSA1 cells xenografted in nude mouse assessed as tumor growth inhibition at 50 mg/kg, po qd administered with cycle of 3 days on, 4 days off for 30 days relative to control; type: functional; conditions: SJSA-1, po, read-out: TGI
In short: (§5)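 Nude mice bearing SJSA-1 osteosarcoma xenografts, n = 5 per group. Oral dosing in 20% HPBCD, given either intermittently (daily, 3 days on/4 days off) or continuously daily. Body weight was monitored against a vehicle control group.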

[19] = Antitumor activity against human SJSA1 cells xenografted in nude mouse assessed as tumor growth inhibition at 200 mg/kg, po qd administered with cycle of 3 days on, 4 days off for 30 days relative to control; type: functional; conditions: SJSA-1, po, read-out: TGI; in short: as §5
[20] = Antitumor activity against human SJSA1 cells xenografted in nude mouse assessed as tumor growth inhibition at 200 mg/kg, po qd continuously for 30 days relative to control; type: functional; conditions: SJSA-1, po, 720 h, read-out: TGI; in short: as §5
Mus musculus [21] = experiment: Toxicity in nude mouse xenografted with human SJSA1 cells assessed as body weight loss at 50 to 200 mg/kg, po qd administered with cycle of 3 days on, 4 days off for 30 days; type: organism-based, SJSA-1; conditions: in vivo
In short: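 Nude mice bearing SJSA-1 osteosarcoma xenografts, n = 5 per group. Dosing was oral in 20% HPBCD, either continuous daily at 100 and 200 mpk or intermittent (daily for 3 days on, 4 days off). Body weight was compared against a vehicle-control group.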

CAKI-1 = experiment: Antiproliferative activity against human Caki1 cells expressing wild type p53 after 72 hrs by CellTitre-Glo assay; type: functional, cell-based; in short: as §1
A2780 [22] = experiment: Antiproliferative activity against human A2780 cells expressing wild type p53 after 72 hrs by CellTitre-Glo assay; type: functional, cell-based; in short: as §1
BC1 = experiment: Antiproliferative activity against human BC1 cells expressing wild type p53 after 72 hrs by CellTitre-Glo assay; type: functional, cell-based; in short: as §1
EOL1 = experiment: Antiproliferative activity against human EOL-1 cells expressing wild type p53 after 72 hrs by CellTitre-Glo assay; type: functional, cell-based; in short: as §1
MOLT-3 = experiment: Antiproliferative activity against human MOLT3 cells expressing wild type p53 after 72 hrs by CellTitre-Glo assay; type: functional, cell-based; in short: as §1
A2780 [23] = experiment: Antitumor activity against human A2780 cells xenografted in nude mouse harboring wild type p53 assessed as tumor growth inhibition at 50 mg/kg, po bid continuously for 15 days coadministered with 40 mg/kg, ip, once weekly docetaxel relative to control; type: functional
In short: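 Wild-type p53 mice bearing A2780 ovarian xenografts. The test agent was given at 50 mg/kg orally twice daily, continuously. Docetaxel was given at 40 mg/kg ip weekly, twice in total. Each was given alone and in combination. Read-out was tumor growth inhibition.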

NALM-6 = experiment: Antiproliferative activity against human NALM6 cells expressing wild type p53 after 72 hrs by CellTitre-Glo assay; type: functional, cell-based; in short: as §1
ML-2 = experiment: Antiproliferative activity against human ML2 cells expressing wild type p53 after 72 hrs by CellTitre-Glo assay; type: functional, cell-based; in short: as §1

With `CCC[C@H]1N(C(=O)c2cnccc2C(F)(F)F)CCC[C@@]1(Oc1csc(C(F)(F)F)c1)C(=O)N1CCN(c2ccccc2OCCCC(=O)O)CC1` the Activity (A549) was “Active”, the Activity (LOX IMVI) was “Active” and the IC50 [1] was 7 nM. It also gave an IC50 [2] of 180 nM, an IC50 [3] greater than 50000 nM and an EC50 [4] of 100 nM. The Papp A→B [5] was 18 ×10⁻⁶ cm/s, the “Ratio IC50” value (SJSA-1) was greater than 500 and the solubility [6] was 100 µM (≈ 75.7 µg/mL). For the same compound, the CLint scaled [7] was 3 mL/min/kg, the AUC/dose (Mus musculus [8]) was 0.1 µM·h and the AUC/dose (Canis familiaris) was 5.8 µM·h. The AUC/dose (Rhesus monkey) was 0.2 µM·h, the “Ratio IC50” value (HCT-116 [9]) was greater than 500 and the “Ratio IC50” value (HCT-116 [10]) was greater than 500. The clearance [11] was 23 mL/min/kg, the clearance [12] was 4.1 mL/min/kg and the IC50 (Cytochrome P450 3A4 [13]) was greater than 50000 nM. It also gave an IC50 (Cytochrome P450 2C8) greater than 50000 nM, an IC50 (Cytochrome P450 2C9) greater than 50000 nM and a fraction unbound [14] of 0.04. The fraction unbound [15] was 0.02, the fraction unbound [16] was 0.03 and the inhibition at 6 µM (hERG (KCNH2)) was 20%. The TDI (Cytochrome P450 3A4 [17]) was “Active”, the inhibition in vivo at 50 mg/kg [18] was 92% and the inhibition in vivo at 200 mg/kg [19] was 49%. For the same compound, the inhibition in vivo at 200 mg/kg [20] was 60%, the Activity (Mus musculus [21]) was “Non-toxic” and the Activity (CAKI-1) was “Active”. The Activity (A2780 [22]) was “Active”, the Activity (BC1) was “Active” and the Activity (EOL1) was “Active”. For the same compound, the Activity (MOLT-3) was “Active”, the TGI (A2780 [23]) was 81% and the Activity (NALM-6) was “Active”. For the same compound, the Activity (ML-2) was “Active”.

Reference: ChEMBL document CHEMBL3804796, “Discovery of Novel 3,3-Disubstituted Piperidines as Orally Bioavailable, Potent, and Efficacious HDM2-p53 Inhibitors” (ACS Med Chem Lett, 2016)
